Legend:
[1] = molecular target: T1, Neutrophil elastase (Homo sapiens) (UniProt P08246); experiment: Inhibition of Human Leukocyte Elastase, activity is expressed as biomolecular rate constant
T1 sequence (whole entry): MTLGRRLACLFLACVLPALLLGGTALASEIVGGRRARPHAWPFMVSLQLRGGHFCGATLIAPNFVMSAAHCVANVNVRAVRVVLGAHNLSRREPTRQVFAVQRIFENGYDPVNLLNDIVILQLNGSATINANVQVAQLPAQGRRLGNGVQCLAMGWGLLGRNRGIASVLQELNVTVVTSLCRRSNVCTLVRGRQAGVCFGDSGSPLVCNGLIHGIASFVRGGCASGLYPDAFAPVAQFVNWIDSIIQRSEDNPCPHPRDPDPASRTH
How it was run: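 Spectrophotometric assay at 25 °C with continuous monitoring of p-nitroaniline release at 410 nm from succinyl-Ala-Ala-Pro-Ala-p-nitroanilide. Activity given as the bimolecular rate constant kobs/[I] in M-1 s-1 (±SE).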

Cricetinae gen. sp. = experiment: Inhibition of Human Leukocyte Elastase induced Lung Hemorrhage in Hamsters expressed as % inhibition (mean of 4 animals); format: functional, Cricetulus griseus
How it was run: (§1)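 Hamster lung hemorrhage model: inhibitor given orally at 30 mg/kg (some at 50 mg/kg) 30 min before instillation of HLE into the lung. Hemorrhage measured 3 h after instillation as hemoglobin content of lung lavage fluid, read spectrophotometrically. Reported as % inhibition, mean of four animals (±SD).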

[2] = molecular target: T1, Neutrophil elastase (Homo sapiens); experiment: Inhibition of Human Leukocyte Elastase induced lung hemorrhage in hamsters expressed as % inhibition (mean of 4 animals); format: functional; parameters: concentration or dose not given beside the values; conditions: concentration not given here; how it was run: as §1

| Structure (SMILES) | k obs / 1 [1] [M⁻¹ s⁻¹] | inhibition [2] [%] | Inhibition (Cricetinae gen. sp.) [%] |
| --- | --- | --- | --- |
| CCC1(CC)C(=O)N(C(=O)NCc2ccccc2)C1Sc1nnnn1C (centres undefined) | 3760 | – | 26 |
| CCC1(CC)C(=O)N(C(=O)NCc2ccccc2)C1Oc1cccc([N+](=O)[O-])c1 (centres undefined) | 4800 | – | – |
| CCC1(CC)C(=O)N(C(=O)NCc2ccccc2)C1n1ccccc1=O (centres undefined) | 360 | 29 | – |
| CCC1(CC)C(=O)N(C(=O)NCc2ccccc2)C1Oc1ccc(C(=O)NS(=O)(=O)c2ccc(Cl)cc2)cc1 (centres undefined) | 6900 | 11 | – |
| CCC1(CC)C(=O)N(C(=O)NCc2ccccc2)C1Oc1ccc(SC)cc1 (centres undefined) | 3500 | 2 | – |
| CCC1(CC)C(=O)N(C(=O)NCc2ccccc2)C1Oc1ccc(NC(=O)CCC(=O)O)cc1 (centres undefined) | 2330 | -3 | – |
| CCC1(CC)C(=O)N(C(=O)NCc2ccccc2)C1C(=O)c1ccccc1 (centres undefined) | 22 | – | – |
| CCC1(CC)C(=O)N(C(=O)NCc2ccccc2)C1Sc1cccnc1 (centres undefined) | 250 | -5 | – |
| CCC1(CC)C(=O)N(C(=O)NCc2ccccc2)C1N1C=NC=CN1 (centres undefined) | 246 | 72 | – |
| CCC1(CC)C(=O)N(C(=O)NCc2ccccc2)C1Oc1ccc(C[N+](C)(C)C)cc1 (centres undefined) | 2430 | 4 | – |
| CCC1(CC)C(=O)N(C(=O)NCc2ccccc2)C1Oc1ccc(S(C)(=O)=O)cc1 (centres undefined) | 4500 | 16 | – |
| CCC1(CC)C(=O)N(C(=O)NCc2ccccc2)C1Oc1ccc(C(=O)N2CCC[C@@H]2C(=O)O)cc1 (some centres undefined) | 2900 | – | – |
| CCC1(CC)C(=O)N(C(=O)NCc2ccccc2)C1Oc1ccc(CN(C)C)cc1 (centres undefined) | 1600 | 0 | – |
| CCC1(CC)C(=O)N(C(=O)NCc2ccccc2)C1Oc1ccc(C(=O)O)c2ccccc12 (centres undefined) | 2000 | 15 | – |
| CCC1(CC)C(=O)N(C(=O)NCc2ccccc2)C1Oc1cccc(NC(=O)CCC(=O)O)c1 (centres undefined) | 2700 | – | – |
| CCC1(CC)C(=O)N(C(=O)NCc2ccccc2)C1Oc1ccc([S+](C)[O-])cc1 (centres undefined) | 4200 | – | – |
| CCC1(CC)C(=O)N(C(=O)NCc2ccccc2)C1N1N=CC=CN1Cc1ccccc1 (centres undefined) | 650 | – | – |
| CCC1(CC)C(=O)N(C(=O)NCc2ccccc2)C1Oc1ccc2cc(C(=O)O)ccc2c1 (centres undefined) | 5600 | 28 | – |
| CCC1(CC)C(=O)N(C(=O)NCc2ccccc2)C1n1ccnc1 (centres undefined) | 200 | 55 | – |
| CCC1(CC)C(=O)N(C(=O)NCc2ccccc2)C1Oc1ccc(CC(NC(=O)CCC(=O)O)C(=O)O)cc1 (centres undefined) | 900 | 7 | – |
| CCC1(CC)C(=O)N(C(=O)NCc2ccccc2)C1Oc1ccc([N+](=O)[O-])cc1 (centres undefined) | 6800 | – | – |
| CCC1(CC)C(=O)N(C(=O)NCc2ccccc2)C1Oc1ccccc1NC(=O)CCC(=O)O (centres undefined) | 70 | – | – |
| CCC1(CC)C(=O)N(C(=O)NCc2ccccc2)C1Oc1ccc(CC(NC(=O)c2ccccc2)C(=O)O)cc1 (centres undefined) | 5110 | – | – |
| CCC1(CC)C(=O)N(C(=O)NCc2ccccc2)C1Oc1ccccc1[N+](=O)[O-] (centres undefined) | 890 | – | – |

More lines, main results first:

| k obs / 1 [1] [M⁻¹ s⁻¹] | inhibition [2] [%] | Structure (SMILES) | Inhibition (Cricetinae gen. sp.) [%] |
| --- | --- | --- | --- |
| 1620 | 46 | CCC1(CC)C(=O)N(C(=O)NCc2ccccc2)C1Oc1cccnc1 (centres undefined) | – |
| 1200 | 67 | CCC1(CC)C(=O)N(C(=O)NCc2ccccc2)C1Oc1cccc(CC(=O)O)c1 (centres undefined) | – |
| 1900 | – | CCC1(CC)C(=O)N(C(=O)NCc2ccccc2)C1Oc1ccccc1 (centres undefined) | – |
| 270 | 24 | CCC1(CC)C(=O)N(C(=O)NCc2ccccc2)C1Oc1ccccc1NC(C)=O (centres undefined) | – |
| 1700 | – | CCC1(CC)C(=O)N(C(=O)NCc2ccccc2)C1Oc1cccc(NC(C)=O)c1 (centres undefined) | – |
| 160 | 6 | CCC1(CC)C(=O)N(C(=O)NCc2ccccc2)C1OCC(=O)O (centres undefined) | – |
| 2540 | – | CCC1(CC)C(=O)N(C(=O)NCc2ccccc2)C1Oc1ccc(CC(N)C(=O)O)cc1 (centres undefined) | – |
| 24 | – | CCC1(CC)C(=O)N(C(=O)NCc2ccccc2)C1Oc1cc(C)c(C(=O)O)c(C)c1 (centres undefined) | – |
| 1600 | 61 | CCC1(CC)C(=O)N(C(=O)NCc2ccccc2)C1Oc1ccc(/C=C/C(=O)O)cc1 (centres undefined) | – |
| 54 | – | CCC1(CC)C(=O)N(C(=O)NCc2ccccc2)C1OCc1ccc(C(=O)O)cc1 (centres undefined) | – |
| 1800 | 33 | CCC1(CC)C(=O)N(C(=O)NCc2ccccc2)C1Oc1cccc(C(=O)O)c1 (centres undefined) | – |
| 570 | – | CCC1(CC)C(=O)N(C(=O)NCc2ccccc2)C1Oc1ccc(C(=O)O)c(C(=O)O)c1 (centres undefined) | – |
| 44 | 45 | CCC1(CC)C(=O)N(C(=O)NCc2ccccc2)C1Oc1ccccc1CC(=O)O (centres undefined) | – |
| 3500 | – | CCC1(CC)C(=O)N(C(=O)NCc2ccccc2)C1Oc1ccc(NC(C)=O)cc1 (centres undefined) | – |
| 2100 | 36 | CCC1(CC)C(=O)N(C(=O)NCc2ccccc2)C1Oc1ccc(C(O)C(=O)O)cc1 (centres undefined) | – |
| 5000 | 85 | CCC1(CC)C(=O)N(C(=O)NCc2ccccc2)C1Oc1ccc(C(=O)CCC(=O)O)cc1 (centres undefined) | – |
| 800 | 46 | CCC1(CC)C(=O)N(C(=O)NCc2ccccc2)C1OCC(O)CO (centres undefined) | – |
| – | 68 | CCC1(CC)C(=O)N(C(=O)NCc2ccccc2)C1Oc1ccc(C(=O)O)cc1 (centres undefined) | – |
| 750 | – | CCC1(CC)C(=O)N(C(=O)NCc2ccccc2)C1Oc1c(C)cc(C(=O)O)cc1C (centres undefined) | – |
| 2440 | 60 | CCC1(CC)C(=O)N(C(=O)NCc2ccccc2)C1Oc1ccc(CCC(=O)O)cc1 (centres undefined) | – |

Source: ChEMBL document CHEMBL1127040, “Orally active beta-lactam inhibitors of human leukocyte elastase. 2. Effect of C-4 substitution” (1993)
